# Compounds with a hit are over-represented: about 1.5% of the library has one in this group of screens.
# M4 PAM = human M4 muscarinic receptor positive allosteric modulators, primary screen, CHO-K1 cells, Fluo-8 calcium fluorescence. CHO-K1 hM4/Gqi5, ACh EC20; 0% = ACh EC20, 100% = maximal ACh. Muscarinic acetylcholine receptor M4 (Homo sapiens), P08173. 360,000 tested, 0.4% active. activation, % at 3 µM;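 active = activation above its plate's cutoff, the mean activation of sample wells plus 3 SD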
# V1R ag counter = agonists of human V1a receptor, primary screen, counter-screen for OXTR agonist project, fluorescence, CHO-V1R cells; Fluo-8 calcium fluorescence, agonist mode; 0% DMSO, 100% 3 nM vasopressin; activation, % at 3 µM; 320,000 tested, 0.25% active; AID 2797, 2010;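 active = activation above the mean activation of all tested compounds plus 3 SD, per screening run, cut at about 20% in these data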;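 note: signal is peak over basal fluorescence ratio across a 100 second FLIPR read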
# CHRM4 agonist = human M4 muscarinic receptor agonists, primary screen, CHO-K1 cells, Fluo-8 calcium fluorescence; 360,000 tested, 0.14% active; activation, % at 3 µM; CHO-K1 hM4/Gqi5; vehicle 0%, full acetylcholine response 100%; Muscarinic acetylcholine receptor M4 (Homo sapiens), P08173;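 active = activation above the run mean over all test wells plus 3 SD, cut at about 32% in these data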;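 note: peak over basal fluorescence ratio per well then scaled between controls; 0% = DMSO wells and 100% = acetylcholine at EC100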
# OXTR potentiate = human OXTR potentiators, primary screen, fluorescence, CHO-OTR cells, Fluo-8 calcium | 320,000 tested, 0.061% active | activation, % at 3 µM | Oxytocin receptor (Homo sapiens), P30559 | Fluo-8 calcium fluorescence, potentiator mode; 0% = oxytocin EC15, 100% = EC100;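 active = activation above that plate's cutoff, the mean activation of tested compounds plus 3 SD, cut at about 6.6% in these data, passing the limit was not always enough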;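 note: 100% uses oxytocin at 75 nM as the full agonist control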
# Target sequence (P30559 whole entry, looked up): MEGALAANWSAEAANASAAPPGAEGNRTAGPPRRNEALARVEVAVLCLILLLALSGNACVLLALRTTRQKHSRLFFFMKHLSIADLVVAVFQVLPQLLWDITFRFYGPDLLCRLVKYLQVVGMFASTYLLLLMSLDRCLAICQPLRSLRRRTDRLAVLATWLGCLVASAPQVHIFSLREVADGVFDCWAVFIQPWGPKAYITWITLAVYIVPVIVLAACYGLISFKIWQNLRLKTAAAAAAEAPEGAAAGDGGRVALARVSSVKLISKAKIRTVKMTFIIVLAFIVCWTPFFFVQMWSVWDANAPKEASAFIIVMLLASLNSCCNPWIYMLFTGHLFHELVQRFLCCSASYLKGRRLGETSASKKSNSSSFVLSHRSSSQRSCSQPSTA
#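 Replication – single well per compound, singlicate · Assay system – CHO cell line stably expressing human OTR · Timing – 6 min pre-incubation, 100 s read · Measure – normalized max/min fluorescence ratio, % activation · Doses – 3.0 µM, one dose · Detection – Fluo-8 calcium dye fluorescence · Probe or stimulus – oxytocin near EC15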
# CHRM4 antagonist = human M4 muscarinic receptor antagonists, primary screen, CHO cells, Fluo-8 calcium fluorescence; Muscarinic acetylcholine receptor M4 (Homo sapiens), P08173; CHO-hM4 cells, ACh EC80; inhibition, % at 3 µM; 360,000 tested, 0.73% active; AID 624125, 2012;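 active = inhibition above its plate's cutoff, the mean inhibition of sample wells plus 3 SD, cut at about 27% in these data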;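 note: 0% = acetylcholine EC80 with DMSO and 100% = DMSO without agonist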
# OXTR agonist = human OXTR agonists, primary screen, fluorescence, CHO-OTR cells, Fluo-8 calcium. Oxytocin receptor (Homo sapiens), P30559. Fluo-8 calcium fluorescence; normalized: DMSO 0%, oxytocin 100%. activation, % at 3 µM. 320,000 tested, 0.32% active;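 active = activation above the mean of all tested compounds plus 3 SD, cutoff set per screening run, cut at about 20% in these data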;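 note: peak over basal fluorescence ratio from a 100 s FLIPR kinetic read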
# An asterisk follows results filed as active; · = no result given.
SMILES,M4 PAM,V1R ag counter,CHRM4 agonist,OXTR potentiate,CHRM4 antagonist,OXTR agonist
CC1(C(=O)O)COC(c2ccc(Cl)cc2)OC1 (stereo unspecified),9,2,1,-3,-1,0
CCCN(CC(=O)Nc1ccc(F)c(F)c1F)C(=O)C1CC(=O)N(Cc2ccccc2)C1 (stereo unspecified),21*,0,3,-5,-12,-2
Cc1ccc(NC(=O)C2(C)CCN2C(=O)C2CCCCC2)cc1C (stereo unspecified),-2,·,-1,·,-11,·
COc1cc(/C=C(\C#N)c2nc3ccccc3[nH]2)cc(OC)c1O,-4,29*,9,-10,7,28*
CN(C)CCCN1c2ccccc2CCc2ccc(Cl)cc21,-17,4,5,-5,72*,7
Cc1ccc(S(=O)(=O)Nc2cccc3ncccc23)cc1,12,2,4,-28,-5,1
CC(=NNC(=O)c1ccncc1)c1ccccc1O,3,·,2,·,-3,·
CCN(CC)c1ccc2c(-c3ccc(S(=O)(=O)O)cc3S(=O)(=O)[O-])c3ccc(=[N+](CC)CC)cc-3oc2c1,-17,180*,78*,-10,17,266*
Cc1ccccc1CS(=O)(=O)c1nnc([C@H](CC(C)C)NC(=O)OC(C)(C)C)o1,-11,0,2,2,28*,-1
COc1ccc(NC(=O)C(CC(=O)O)Cc2ccc(Cl)cc2)cc1 (stereo unspecified),8,0,1,0,-4,1
CCCCCCCC[n+]1cccc(C(=O)N(CC)CC)c1,-9,1,1,-2,-1,0
Cc1ccccc1OCCn1cnc2c(N)ncnc21,16*,0,5,2,2,2
O=C(NC1CCCC1)C(C1CC1)n1c(C2CC2)nc2ccccc21 (stereo unspecified),23*,·,1,·,-13,·
CC(=O)Nc1sc(C)c(C)c1C(=O)OCC(=O)N(CC(C)C)C1CCS(=O)(=O)C1 (stereo unspecified),23*,0,2,-6,-9,-2
CC(C)n1c(C(F)(F)F)nc2cc(C(=O)N3CCCCC3)ccc21,-2,1,1,1,30*,-1
COc1ccc(NS(=O)(=O)c2cccc(C(=O)NCC3(N4CCOCC4)CCCCC3)c2)cc1,5,0,4,-6,-1,-1
COC(=O)[C@H](Cc1c[nH]c2ccccc12)NC(=O)CCCc1c[nH]c2ccccc12,-10,18,22,-15,8,7
CSc1cccc(CN2CCC(Oc3cccc(C(=O)N4CCCC4)c3)CC2)c1,-11,3,4,-5,-3,1
O=C1N[C@@H](Cc2c[nH]c3ccccc23)COC(=O)[C@@H](Cc2ccc(F)cc2)C/C=C\C[C@H]1CC(=O)N(CCO)Cc1ccccc1,5,2,11,-9,28*,0
O=C(Cc1ccc(NC(=O)C2CCCN(C(=O)C3CCCC3)C2)cc1)Nc1cccc(C(=O)N2CCCC2)c1 (stereo unspecified),4,·,-2,·,2,·
CCOC(=O)/C(=C/C=C1\Sc2cc(OCC)c(OCC)cc2N1CC)C(C)=O,-9,289*,18,-16,12,248*
CC1=Nn2c(nnc2C2CCCCC2)SC1,31*,1,0,4,10,2
O=C1C=CC(=O)N1CCNc1ncc(C(F)(F)F)cc1Cl,-8,·,5,·,28*,·
COc1ccc(C(C)(C)C)cc1NC(=O)COC(=O)CSCc1c(C)noc1C,16,·,0,·,-5,·
CCOC(=O)c1cn(CC(=O)Nc2ccc(OC)cc2OC)nn1,9,1,1,0,-4,1
